Laboratory results: PubChem BioAssay AID2372 (NMMLSC, 2010)

Biological target: Cell division control protein 42 homolog (Homo sapiens) (UniProt P60953)
Experiment: Cdc42 GTP Bmax and Kd shifts – biochemical, nucleotide-depleted protein, Mg buffer, varying GTP, mechanism study for Ras-family GTPase inhibitor project, late-stage follow-up (AID 2372)
Details: GST-Cdc42 beads, BODIPY-GTP binding, flow cytometry
Summary of the method: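 Assay system: Nucleotide-free GST-Cdc42 on glutathione beads | Amount: 4 µM GST-Cdc42 for bead loading | Medium: Buffer with 1 mM MgCl2, after 10 mM EDTA stripping | Compound: Single 10 µM compound dose versus DMSO vehicle | Incubation: EDTA depletion 20 min at 30 °C, compound pre-incubation 2 min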

Cell division control protein 42 homolog (Homo sapiens), sequence (P60953 whole entry, looked up): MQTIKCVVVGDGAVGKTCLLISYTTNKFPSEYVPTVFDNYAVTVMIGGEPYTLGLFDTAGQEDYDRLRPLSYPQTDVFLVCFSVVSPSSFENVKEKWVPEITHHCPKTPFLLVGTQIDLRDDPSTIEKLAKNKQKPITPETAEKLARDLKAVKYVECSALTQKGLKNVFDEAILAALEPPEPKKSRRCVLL

- Bmax with compound (at 10 µM, stronger effect = lower value): 1540
- Kd of GTP with compound (measured here: GTP affinity with 10 uM compound): 7.16 nM
SMILES: COc1ccc(C2CC(c3ccccc3)=NN2c2ccc(S(N)(=O)=O)cc2)cc1 (configuration not stated)
